Data reported in ChEMBL document CHEMBL1137361, “WB4101-related compounds: new, subtype-selective alpha1-adrenoreceptor antagonists (or inverse agonists?)” (J Med Chem, 2006).
Active and inactive are the calls of the source. The rule behind the calls is not given here.

Columns and labels:
[1] = biological target: T1, 5-hydroxytryptamine receptor 1A (Rattus norvegicus, UniProt P19327); assay: Displacement of [3H]8-OH-DPAT from 5-HT1A receptor in rat hippocampus; type: tissue-based
T1 sequence (P19327 whole entry): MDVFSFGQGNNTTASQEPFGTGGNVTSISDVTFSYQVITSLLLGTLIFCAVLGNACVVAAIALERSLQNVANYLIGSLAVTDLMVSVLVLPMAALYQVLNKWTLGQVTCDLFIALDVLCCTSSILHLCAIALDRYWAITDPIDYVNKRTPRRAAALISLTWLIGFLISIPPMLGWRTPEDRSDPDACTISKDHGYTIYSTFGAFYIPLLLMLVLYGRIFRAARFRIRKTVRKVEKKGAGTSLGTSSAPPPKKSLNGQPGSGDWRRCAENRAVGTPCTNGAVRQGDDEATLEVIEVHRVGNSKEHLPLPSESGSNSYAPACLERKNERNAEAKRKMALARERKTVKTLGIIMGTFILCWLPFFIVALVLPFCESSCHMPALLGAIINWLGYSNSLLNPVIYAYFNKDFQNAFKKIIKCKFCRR
Method in brief: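 Radioligand binding with [3H]-8-OH-DPAT in membrane preparations from rat hippocampus. Affinity is expressed as pKi.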

[2] = biological target: T2, Alpha-1A adrenergic receptor (Rattus norvegicus, UniProt P43140); assay: Activity at adrenergic alpha 1A receptor assessed as antagonsim of noradrenaline-induced contraction of […]; type: functional, tissue-based, Sprague-Dawley; details: read-out: pA2 (converted)
T2 sequence (P43140 whole entry): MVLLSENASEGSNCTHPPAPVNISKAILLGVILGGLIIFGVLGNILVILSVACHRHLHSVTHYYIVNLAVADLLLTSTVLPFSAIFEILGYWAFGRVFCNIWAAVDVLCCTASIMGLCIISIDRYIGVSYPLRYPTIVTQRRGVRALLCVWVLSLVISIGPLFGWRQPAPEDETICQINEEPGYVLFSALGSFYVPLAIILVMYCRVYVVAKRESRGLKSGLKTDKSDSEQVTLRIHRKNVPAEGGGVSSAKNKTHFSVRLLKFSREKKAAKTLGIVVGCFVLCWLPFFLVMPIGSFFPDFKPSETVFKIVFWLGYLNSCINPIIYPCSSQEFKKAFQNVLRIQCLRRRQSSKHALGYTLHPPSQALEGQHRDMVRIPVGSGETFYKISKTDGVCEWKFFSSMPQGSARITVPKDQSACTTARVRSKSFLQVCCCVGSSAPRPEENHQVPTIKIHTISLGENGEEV
Method in brief: (§1)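 Rat vas deferens, prostatic portion. Contraction was induced with (-)-noradrenaline, and blocking activity was measured as antagonism of that contraction.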

[3] = biological target: T3, Alpha-2A adrenergic receptor (Rattus norvegicus, UniProt P22909); assay: Activity at adrenergic alpha 2A receptor assessed as antagonism on clonidine-inhibited twitch responses of field-stimulated Sprague-Dawley rat vas deferens; details: read-out: pA2 (converted)
T3 sequence (P22909 whole entry): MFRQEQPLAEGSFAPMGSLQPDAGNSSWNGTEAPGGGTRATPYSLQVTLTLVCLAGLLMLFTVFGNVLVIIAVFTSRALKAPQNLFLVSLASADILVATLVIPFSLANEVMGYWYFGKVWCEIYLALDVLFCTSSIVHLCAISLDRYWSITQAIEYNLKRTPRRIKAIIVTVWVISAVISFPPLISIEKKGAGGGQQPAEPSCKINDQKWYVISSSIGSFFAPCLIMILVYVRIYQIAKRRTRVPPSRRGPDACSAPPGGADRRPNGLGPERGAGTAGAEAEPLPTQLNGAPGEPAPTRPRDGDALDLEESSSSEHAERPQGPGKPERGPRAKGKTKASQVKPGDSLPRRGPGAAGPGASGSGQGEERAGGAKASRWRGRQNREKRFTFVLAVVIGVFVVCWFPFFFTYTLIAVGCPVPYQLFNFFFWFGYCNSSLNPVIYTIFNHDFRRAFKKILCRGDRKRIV

[4] = biological target: T2, Alpha-1A adrenergic receptor; assay: Activity at adrenergic alpha 1A receptor assessed as antagonism of noradrenaline-induced contraction of Sprague-Dawley rat vas deferens; type: functional, tissue-based; details: read-out: pA2 (converted); method in brief: as §1
[5] = biological target: T4, Alpha-1D adrenergic receptor (Homo sapiens, UniProt P25100); assay: Displacement of [3H]prazosin from cloned human adrenergic alpha 1D receptor expressed in CHO cells; type: cell-based
T4 sequence (P25100 whole entry): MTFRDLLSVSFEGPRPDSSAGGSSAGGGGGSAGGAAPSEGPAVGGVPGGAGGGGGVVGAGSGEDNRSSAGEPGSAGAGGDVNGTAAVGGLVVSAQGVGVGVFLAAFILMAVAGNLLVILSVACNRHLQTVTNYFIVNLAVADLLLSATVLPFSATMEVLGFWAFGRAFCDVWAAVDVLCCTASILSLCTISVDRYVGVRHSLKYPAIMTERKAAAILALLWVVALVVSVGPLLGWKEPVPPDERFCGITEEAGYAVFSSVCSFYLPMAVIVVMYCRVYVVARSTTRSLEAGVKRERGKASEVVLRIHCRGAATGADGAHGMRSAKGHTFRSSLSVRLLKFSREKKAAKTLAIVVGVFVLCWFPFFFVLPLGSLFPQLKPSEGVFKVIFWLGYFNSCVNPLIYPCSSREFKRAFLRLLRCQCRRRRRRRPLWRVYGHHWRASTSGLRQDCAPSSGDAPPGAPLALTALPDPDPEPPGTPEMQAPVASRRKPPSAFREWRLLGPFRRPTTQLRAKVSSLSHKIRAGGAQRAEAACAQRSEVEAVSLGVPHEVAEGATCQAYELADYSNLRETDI
Method in brief: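 Radioligand binding with [3H]prazosin as the label. Membranes came from CHO cells expressing the cloned human receptor. Affinity is expressed as pKi.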

Cavia porcellus [6] = organism: Cavia porcellus; assay: Inverse agonist effect on calcium-induced increase in resting tension of calcium-depleted guinea pig thoracic aorta at 100 nM; type: functional
Method in brief: (§2)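 Guinea pig thoracic aorta was calcium-depleted and preincubated with antagonist, then challenged with Ca2+. The Ca2+-induced increase in resting tone was compared with the increase after the same Ca2+ challenge in the absence of antagonist.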

[7] = biological target: Alpha adrenergic receptor 1A and 1B (Rattus norvegicus) (UniProt P15823+P43140); assay: Selectivity for Sprague-Dawley rat adrenergic alpha 1B receptor over adrenergic alpha 1A receptor; type: functional
Cavia porcellus [8] = organism: Cavia porcellus; assay: Inverse agonist effect on calcium-induced increase in resting tension of calcium-depleted guinea pig thoracic aorta at 10 nM; type: functional; method in brief: as §2

Sequence of Alpha adrenergic receptor 1A and 1B (Rattus norvegicus) (P15823 whole entry, looked up, one chain of several): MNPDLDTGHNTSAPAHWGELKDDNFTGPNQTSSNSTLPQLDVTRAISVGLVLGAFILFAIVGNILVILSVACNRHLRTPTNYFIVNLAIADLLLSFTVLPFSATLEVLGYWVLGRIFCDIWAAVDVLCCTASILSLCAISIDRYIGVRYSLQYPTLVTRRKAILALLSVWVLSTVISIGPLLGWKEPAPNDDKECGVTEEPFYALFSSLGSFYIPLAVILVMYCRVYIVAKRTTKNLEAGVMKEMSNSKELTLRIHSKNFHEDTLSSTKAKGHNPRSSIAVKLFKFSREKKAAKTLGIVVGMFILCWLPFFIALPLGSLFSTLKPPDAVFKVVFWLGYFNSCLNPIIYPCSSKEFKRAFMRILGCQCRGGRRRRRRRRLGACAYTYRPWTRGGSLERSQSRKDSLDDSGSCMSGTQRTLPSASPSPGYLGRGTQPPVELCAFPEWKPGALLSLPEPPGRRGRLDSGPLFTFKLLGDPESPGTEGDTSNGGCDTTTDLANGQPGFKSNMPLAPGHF

Row | SMILES | Ki [1] [nM] | Kb [2] [nM] | Kb [3] [nM] | Kb [4] [nM] | Ki [5] [nM] | Activity (Cavia porcellus [6]) | Selectivity ratio [7] | Activity (Cavia porcellus [8])
1 | COc1ccc2ccccc2c1OCCNC[C@H]1COc2cc3c(cc2O1)CCCC3 | 1700 | 42.7 | > 10000 | 10.5 | 148 | Active | > 955 | –
2 | COc1cccc(OC)c1OCCNC[C@H]1COc2cc3c(cc2O1)CCCC3 | 363 | – | – | > 10000 | 339 | – | < 0.3 | –
3 | COc1ccc2ccccc2c1OCCNC[C@H]1COc2ccccc2O1 | 11.2 | – | 1350 | 1.1 | 6.61 | – | 0.2 | Active
4 | COc1cc(-c2ccccc2)ccc1OCCNC[C@H]1COc2ccccc2O1 | 74.1 | – | – | 759 | 214 | – | 0.17 | –
5 | COc1cccc(OC)c1OCCNC[C@H]1COc2cc3ccccc3cc2O1 | 347 | – | > 10000 | 3470 | 417 | – | 0.7 | –
6 | COc1ccc(-c2ccccc2)cc1OCCNC[C@H]1COc2ccccc2O1 | 52.5 | – | – | > 10000 | 15.1 | – | < 0.01 | –
7 | COc1ccc2c(c1OCCNC[C@H]1COc3ccccc3O1)CCCC2 | 8.51 | – | – | 91.2 | 14.5 | – | 0.05 | –
8 | COc1ccc2ccccc2c1OCCNC[C@@H]1COc2ccccc2O1 | 67.6 | – | 631 | 58.9 | 22.4 | – | 0.25 | inactive
9 | COc1cccc(-c2ccccc2)c1OCCNC[C@H]1COc2ccccc2O1 | 6.92 | – | – | 6.17 | 3.39 | – | 1.2 | inactive
